Experimental data published in ChEMBL document CHEMBL1137010, “Improved peptide prodrugs of 5-ALA for PDT: rationalization of cellular accumulation and protoporphyrin IX production by direct determination of cellular prodrug uptake and prodrug metabolization” (J Med Chem, 2009).
The source made the active and inactive calls. No cut-off for these calls is given here.

Key:
[1] = test system: PAM212; assay: Drug uptake in mouse PAM212 cells assessed as PpIX production per mg of protein at 1 mM after 4 hrs; assay type: ADME, cell-based; conditions: pam212, 4 h, 1000 µM
How it was run: (§1)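 Cells (PAM212; A549 in F12K; Caco-2 in EMEM, 37 °C, 5% CO2) were seeded in 100 mm dishes and grown 48 h at 37 °C. After PBS washing they were incubated 4 h at 37 °C with 0.1 or 1 mM drug, washed, lysed 15 min and scraped, then centrifuged at 1800 g for 10 min. Supernatant PpIX was read by fluorescence (410/635 nm) against a PpIX standard curve and normalized to protein by BCA.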

[2] = test system: PAM212; assay: Drug uptake in mouse PAM212 cells assessed as PpIX production per mg of protein at 0.1 mM after 4 hrs; assay type: ADME, cell-based; conditions: pam212, 4 h, 100 µM; how it was run: as §1
[3] = test system: PAM212; assay: Drug uptake in mouse PAM212 cells assessed as intracellular 5-aminolaevulinic acid level per mg of protein at 0.1 mM after 4 hrs; assay type: ADME, cell-based; conditions: pam212, 4 h, 100 µM
[4] = test system: PAM212; assay: Drug uptake in mouse PAM212 cells assessed as intracellular 5-aminolaevulinic acid level per mg of protein at 1 mM after 4 hrs; assay type: ADME, cell-based; conditions: pam212, 4 h, 1000 µM
[5] = test system: A549; assay: Drug uptake in human A549 cells assessed as PpIX production per mg of protein at 0.1 mM after 4 hrs; assay type: ADME, cell-based; conditions: a549, 4 h, 100 µM; how it was run: as §1
[6] = test system: PAM212; assay: Phototoxicity against mouse PAM212 cells assessed as cell viability at 0.01 mM after 4 hrs irradiated with 2.5 J/cm2 blue light by MTT assay relative to control; assay type: functional, cell-based
How it was run: (§2)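 PAM212 cells were seeded about 5 × 10^4/well, grown 48 h, PBS-washed and incubated 4 h with drug at 0.01, 0.1 or 1 mM. Blue light (peak 420 nm) was delivered at 2.5 J/cm², although the methods section states 1.25 J/cm². Medium was then replaced and cells kept 24 h. MTT 1 mg/mL for 3 h, DMSO, A570; survival as % of non-irradiated drug-treated controls.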

[7] = test system: Caco-2; assay: Drug uptake in human Caco-2 cells assessed as PpIX production per mg of protein at 1 mM after 4 hrs; assay type: ADME, cell-based; conditions: caco-2, 4 h, 1000 µM; how it was run: as §1
[8] = test system: A549; assay: Drug uptake in human A549 cells assessed as intracellular 5-aminolaevulinic acid level per mg of protein at 0.1 mM after 4 hrs; assay type: ADME, cell-based; conditions: a549, 4 h, 100 µM
[9] = test system: PAM212; assay: Phototoxicity against mouse PAM212 cells assessed as cell viability at 0.1 mM after 4 hrs irradiated with 2.5 J/cm2 blue light by MTT assay relative to control; assay type: functional; conditions: PAM212, light or radiation study, read-out: Activity; how it was run: as §2
[10] = test system: Caco-2; assay: Drug uptake in human Caco-2 cells assessed as intracellular 5-aminolaevulinic acid level per mg of protein at 1 mM after 4 hrs; assay type: ADME, cell-based; conditions: caco-2, 4 h, 1000 µM
[11] = Chromatographic hydrophobicity index in acetonitrile solution under isocratic conditions at pH 6.8; assay type: physicochemical
How it was run: (§3)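 RP-HPLC on a C18 column at 35 °C, 0.7 mL/min. Mobile phase was CH3CN or CH3OH with 50 mM aq ammonium formate (pH 6.8). […], with t0 from uracil and tR measured in duplicate. Six isocratic compositions were chosen so that −1.5 < log k < 0.6, and the index was derived from the linear log k versus organic-fraction relation.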

[12] = Chromatographic hydrophobicity index in methanol solution under isocratic conditions at pH 6.8; assay type: physicochemical; how it was run: as §3
[13] = test system: PAM212; assay: Drug uptake in mouse PAM212 cells assessed as enhanced PpIX fluorescence at 0.1 mM after 4 hrs; assay type: ADME, cell-based; conditions: pam212, 4 h, 100 µM
How it was run: (§4)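 PAM212 cells were seeded 5 × 10^4/well, grown 48 h, PBS-washed and incubated with drug at 0.01 or 0.1 mM in serum-free medium for 4 or 6 h. Untreated wells gave background and ALA wells served as reference. Well fluorescence: excitation 410 nm, emission 635 nm, scans 600–750 nm. Mean intensity (arbitrary units) after control subtraction, calibrated against rhodamine B.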

[14] = test system: PAM212; assay: Drug uptake in mouse PAM212 cells assessed as enhanced PpIX fluorescence at 0.01 mM after 4 hrs; assay type: ADME, cell-based; conditions: pam212, 4 h, 10 µM; how it was run: as §4
[15] = test system: PAM212; assay: Cytotoxicity against mouse PAM212 cells after 24 hrs in absence of 2.5 J/cm2 blue light by MTT assay; assay type: functional, cell-based
How it was run: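 Dark toxicity. PAM212 keratinocytes (RPMI-1640, 10% FCS) were seeded about 5 × 10^4 cells/well and grown 48 h, PBS-washed, then given drug for 4 h without irradiation. Medium was replaced and cells were kept a further 24 h. MTT 1 mg/mL for 3 h, formazan dissolved in DMSO, absorbance at 570 nm.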

[16] = test system: PAM212; assay: Drug uptake in mouse PAM212 cells assessed as enhanced PpIX fluorescence at 0.01 mM after 6 hrs; assay type: ADME, cell-based; conditions: pam212, 6 h, 10 µM; how it was run: as §4
[17] = test system: PAM212; assay: Drug uptake in mouse PAM212 cells assessed as enhanced PpIX fluorescence at 0.1 mM after 6 hrs; assay type: ADME, cell-based; conditions: pam212, 6 h, 100 µM; how it was run: as §4

SMILES	Drug uptake [1] [ng/mg]	Drug uptake [2] [ng/mg]	Drug uptake [3] [µg/mg]	Drug uptake [4] [µg/mg]	CHI [11]	CHI [12]	Drug uptake [13]	other results
NCC(=O)CCC(=O)O [AMINOLEVULINIC ACID]	310	108	0.81	3.41				Drug uptake [5]: 39.9 ng/mg; Activity [6]: inactive; Drug uptake [7]: 603 ng/mg; Drug uptake [8]: 0.08 µg/mg; viability at 100 µM [9]: 11%; Drug uptake [10]: 2.66 µg/mg
COC(=O)CCC(=O)CNC(=O)[C@@H](CC(C)C)NC(C)=O					33.89	50.76		
CC(=O)N[C@@H](Cc1ccccc1)C(=O)NCC(=O)CCC(=O)O[C@@H]1C[C@H](C)CCC1C(C)C (stereo partly drawn)					53.22	110.53	Active	Drug uptake [14]: Active
COC(=O)CCC(=O)CNC(=O)[C@@H]1CCCN1C(C)=O					18.69	27.47		
COCCOCCOC(=O)CCC(=O)CNC(=O)[C@H](Cc1ccccc1)NC(C)=O					38.88	58.35	Active	Drug uptake [14]: Active
COC(=O)CCC(=O)CNC(=O)[C@@H](Cc1c[nH]c2ccccc12)NC(C)=O					37.32	22.08		
COC(=O)CCC(=O)CNC(=O)[C@H](CCCCN)NC(C)=O	20.2	13.2	0.68	3.06	8.48	13.61		
COC(=O)CCC(=O)CNC(=O)[C@H](Cc1c[nH]c2ccccc12)NC(C)=O	38.9	26.6	2.41	10.3	37.35	22.08		Drug uptake [5]: -0.02 ng/mg; Drug uptake [7]: -5.9 ng/mg; Drug uptake [8]: 0.23 µg/mg; Drug uptake [10]: 8.35 µg/mg
COC(=O)CCC(=O)CNC(=O)[C@@H](C)NC(C)=O					17.3	17.3		
COC(=O)CCC(=O)CNC(=O)CNC(C)=O					10.31	18.77		
COC(=O)CCC(=O)CNC(=O)[C@H]1CCCN1C(C)=O					18.7	27.34		
COC(=O)CCC(=O)CNC(=O)[C@H](C)NC(C)=O	12.9	10.9	0.88	3.93	14.18	17.08	Active	Drug uptake [14]: Active; Activity [15]: inactive; Drug uptake [16]: Active; viability at 100 µM [9]: 3%
COC(=O)CCC(=O)CNC(=O)[C@H](CO)NC(C)=O	222	33.9	0.5	2.17	14.61	36.43		
COC(=O)CCC(=O)CNC(=O)[C@H](NC(C)=O)C(C)C					24.74	40.76		
COC(=O)CCC(=O)CNC(=O)[C@H](CC(=O)O)NC(C)=O	20.2	19.1	0.41	1.94	19.62	24.27		
COC(=O)CCC(=O)CNC(=O)[C@H](CC(C)C)NC(C)=O	290	276	2.8	12.2	36.67	50.92	Active	Drug uptake [14]: Active; Activity [15]: inactive; Drug uptake [16]: Active; Drug uptake [5]: 5.91 ng/mg; Drug uptake [7]: 612 ng/mg; Drug uptake [8]: 0.2 µg/mg; viability at 100 µM [9]: 3%; Drug uptake [17]: Active; Drug uptake [10]: 6.54 µg/mg
COC(=O)CCC(=O)CNC(=O)[C@H](Cc1ccc(O)cc1)NC(C)=O					34.14	40.73		
CC[C@H](C)[C@H](NC(C)=O)C(=O)NCC(=O)CCC(=O)OC	22.3	40.2	1.64	7.1	37.14	46.91		
COC(=O)CCC(=O)CNC(=O)[C@H](Cc1cnc[nH]1)NC(C)=O					15.59	28.89		
COC(=O)CCC(=O)CNC(=O)[C@H](CCC(=O)O)NC(C)=O	276	165	1.2	5.04	23.14	35.01	Active	Activity [15]: inactive; viability at 100 µM [9]: 3%; Drug uptake [17]: Active
CCCCCCOC(=O)CCC(=O)CNC(=O)[C@H](Cc1ccccc1)NC(C)=O	247	284	4.14	18.9	56.64	97.31	Active	Drug uptake [14]: Active; Drug uptake [5]: 10.1 ng/mg; Activity [6]: Active; Drug uptake [7]: 480 ng/mg; Drug uptake [8]: 1.63 µg/mg; viability at 100 µM [9]: 3%; Drug uptake [10]: 14.8 µg/mg
COC(=O)CCC(=O)CNC(=O)[C@@H](Cc1ccccc1)NC(C)=O	-2.99	4.57	1.07	4.35	37.71	52.62		
CCOC(=O)CCC(=O)CNC(=O)[C@H](Cc1ccccc1)NC(C)=O					44.01	57.58	Active	Drug uptake [14]: Active
COC(=O)CCC(=O)CNC(=O)[C@@H](NC(C)=O)C(C)C					25.64	41.6	Active	
COCCOC(=O)CCC(=O)CNC(=O)[C@H](Cc1ccccc1)NC(C)=O					38.26	79.03	Active	Drug uptake [14]: Active
